This is a sample that favours compounds with a hit; in the whole collection about 2.6% have one here.
ABCB6 inh 2 – ABCB6 transporter inhibitors, primary screen, K562-ABCB6 cells, flow cytometry, MLPCN library | AID 602162, 2011 | fluorescence ratio to DMSO, % at 10 µM | ATP-binding cassette sub-family B member 6 (Homo sapiens), Q9NP58 | K562-ABCB6 porphyrin accumulation, 1 h; active compounds read low | 360,000 compounds, 0.19% hits;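 active = fluorescence ratio to DMSO below 75%, the collection mean minus 3 SD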;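 also: signal is porphyrin accumulated inside mitochondria; 100% equals median channel fluorescence of DMSO control wells; lower ratio means ABCB6 inhibition with less porphyrin fluorescence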
Target sequence (Q9NP58 whole entry, looked up): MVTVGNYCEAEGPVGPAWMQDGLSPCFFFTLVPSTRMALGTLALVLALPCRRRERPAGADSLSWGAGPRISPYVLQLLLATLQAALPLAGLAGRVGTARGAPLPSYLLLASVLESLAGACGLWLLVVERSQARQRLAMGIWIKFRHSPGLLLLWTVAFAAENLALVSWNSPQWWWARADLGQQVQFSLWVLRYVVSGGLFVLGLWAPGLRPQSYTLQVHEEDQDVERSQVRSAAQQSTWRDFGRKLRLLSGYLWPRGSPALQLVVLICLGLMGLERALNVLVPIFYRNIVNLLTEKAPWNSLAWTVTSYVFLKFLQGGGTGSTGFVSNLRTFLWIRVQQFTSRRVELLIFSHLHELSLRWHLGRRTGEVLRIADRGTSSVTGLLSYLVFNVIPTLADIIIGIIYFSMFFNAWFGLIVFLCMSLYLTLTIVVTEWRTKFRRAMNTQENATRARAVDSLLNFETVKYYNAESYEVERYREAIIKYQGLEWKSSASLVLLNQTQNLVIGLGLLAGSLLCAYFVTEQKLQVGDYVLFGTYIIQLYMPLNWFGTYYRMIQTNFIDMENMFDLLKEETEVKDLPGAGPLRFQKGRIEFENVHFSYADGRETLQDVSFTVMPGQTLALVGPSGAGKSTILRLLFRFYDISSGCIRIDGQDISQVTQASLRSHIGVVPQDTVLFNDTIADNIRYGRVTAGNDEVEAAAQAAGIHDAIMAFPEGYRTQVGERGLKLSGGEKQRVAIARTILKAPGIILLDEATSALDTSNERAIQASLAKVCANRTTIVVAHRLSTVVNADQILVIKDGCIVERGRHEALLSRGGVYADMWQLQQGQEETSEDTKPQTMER
TbMetRS inhib – T. brucei MetRS inhibitors, primary screen, biochemical, luminescence | purified T. brucei MetRS, ATP depletion, Kinase-Glo luminescence | inhibition, % at 11.9 µM | 360,000 compounds, 0.4% hits;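 active = inhibition above a per-plate cutoff of the control wells' mean inhibition plus 3 SD, cut at about 5.5% in these data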;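 also: 0% = DMSO wells median and 100% = median of wells with control inhibitor compound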
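technique = Kinase-Glo luminescence, ATP depletion format | system = purified MetRS (methionyl-tRNA synthetase) enzyme from Trypanosoma brucei | timing = 15 min preincubation, 2 h reaction, all 25 °C | evaluation = percent inhibition versus plate control medians | dosing = single dose, 11.9 µM final nominal, 0.9% final DMSO | also added = substrates ATP, L-methionine and bulk Escherichia coli tRNA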
MC4R antag cAMP – MC4R antagonists of cAMP signaling, primary screen, cell-based, TR-FRET, antagonist arm of biased-ligand search | Melanocortin receptor 4 (Homo sapiens), P32245 | inhibition, % at 6.5 µM | AID 540295, 2011 | 360,000 compounds, 0.48% hits | MC4R-expressing cells, MTII-stimulated cAMP, LANCE TR-FRET;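 active = inhibition above its plate's cutoff, the mean of tested wells on that plate plus 3 SD, cut at about 29% in these data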;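 also: 0% = Melanotan II alone and 100% = Melanotan II plus saturating MCL0020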
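Material: U2OS-MC4R stable cell line | Reagent: Melanotan II challenge after compound preincubation | Doses: One concentration, 6.5 µM nominal | Incubation: 30-min compound preincubation, 1-h Melanotan II challenge, 1-h detection, room temperature | Signal: TR-FRET cAMP assay | Replicates: One well per compound, no replicates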
Granule exo inh – LAMP-1 surface exposure blockers, TALL-104 cells – cell-based, flow cytometry, MLPCN library, primary screen; 360,000 compounds, 0.66% hits; TALL-104 LAMP-1 surface exposure; cells stimulated with thapsigargin and PMA; AID 651702, 2012; inhibition, % at 10 µM;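 active = inhibition above about 55%, limit read from the data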
MC4R barr agon – MC4R agonists recruiting beta-arrestin, primary screen, cell-based, luminescence, agonist arm of biased-ligand search. Melanocortin receptor 4 (Homo sapiens), P32245. U2OS MC4R beta-arrestin complementation; percent of melanotan II response, DMSO zero. activation, % at 8.9 µM. 360,000 compounds, 0.98% hits. AID 540308, 2011;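 active = activation above a per-plate cutoff, the mean activation of sample wells on that plate plus 3 SD, cut at about 8% in these data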
iPSC survival up – enhancers of single-cell hiPSC survival, primary screen, ATPlite luminescence; survival enhancement, % at 20 µM; 100% = ROCK inhibitor wells, 0% = DMSO; AID 602274, 2012; 360,000 compounds, 0.044% hits; in the data active = survival enhancement above about 18%;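 also: cells exposed to compounds for 16 hours before the ATP read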
U2OS cAMP counter – nonselective cAMP signaling inhibitors, parental cells, counter-screen for MC4R biased antagonist project, cell-based, TR-FRET, U2OS, forskolin, triplicate; inhibition, % at 6.5 µM; shares compounds with MC4R antag cAMP; AID 602193, 2012; 1,600 compounds, 26% hits; LANCE TR-FRET;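 active = mean inhibition over triplicates above the low-control well mean plus 3 SD, set per campaign, cut at about 13% in these data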;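 also: signal is single emission at 671 nm which falls as cellular cAMP rises; 0% = forskolin-stimulated wells and 100% = buffer without forskolin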
MC4R antag conf – MC4R cAMP antagonists, retest, confirmation, cell-based, TR-FRET | shares compounds with MC4R antag cAMP | MC4R-expressing cells, MTII-stimulated cAMP | inhibition, % at 6.5 µM | 1,600 compounds, 27% hits | AID 602195, 2012; in the data active = inhibition above about 29%;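 also: 0% = agonist stimulated wells alone and 100% = agonist stimulated wells plus saturating reference antagonist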
Active calls of the source: *; . = no result shown.

SMILES	ABCB6 inh 2	TbMetRS inhib	MC4R antag cAMP	Granule exo inh	MC4R barr agon	iPSC survival up	U2OS cAMP counter	MC4R antag conf
C=CCSc1nc2ccccc2c(=O)n1C1CCOC(C)(C)C1 (stereo unspecified)	92.0	-0.4	34.4*	20.6	5.6	0.7	-3.0	5.6
Nc1cc(N)cc(C(=O)Nc2ccc3c(c2)C(=O)NC3=O)c1	104.0	-0.2	16.3	-0.1	1.5	-0.2	.	.
CC(=O)n1cc([C@@H]2C=C(C(=O)NCc3ccccc3)O[C@H](OCc3ccc(CO)cc3)C2)c2ccccc21	94.0	-0.3	35.5*	18.8	-0.7	0.3	-2.0	5.9
O=C(O)c1cnn(-c2nc(-c3ccc(Cl)c(Cl)c3)cs2)c1C(F)(F)F	96.0	0.3	52.0*	-5.7	2.2	-0.4	5.1	21.5
CNc1ccc(/C=C2\COc3ccccc3C2=O)cc1[N+](=O)[O-]	101.0	-1.8	-2.2	1.4	-2.2	-5.3	.	.
O=C(NCCc1ccccc1)c1ccc(NC(=O)C2CCCCC2)cc1	94.0	0.0	1.2	-1.9	-0.5	2.8	.	.
Cn1nccc1-c1coc2c(C(=O)NCc3ccccc3)cccc12	96.0	1.2	13.9	-9.1	-0.7	-1.9	.	.
CCCC1=NN2C(=N)/C(=C\c3cc(C)n(-c4cc(C)cc(C)c4)c3C)C(=O)N=C2S1	98.0	-0.1	30.4*	0.6	2.1	-0.7	-0.7	-19.9
COc1ccc(N2CCN(C(=O)Nc3ccccc3Cl)CC2)cc1	104.0	0.0	36.8*	-1.2	2.0	-0.9	-1.1	4.5
O=C1ON=C(c2cccc([N+](=O)[O-])c2)/C1=C/c1ccc(O)cc1	110.0	0.0	37.6*	8.6	1.2	-2.2	3.6	7.9
CCOC(=O)c1sc(NC(=O)CCc2ccc(OC)cc2)nc1C	101.0	-0.6	49.9*	0.9	1.6	-0.5	0.6	15.6
O=C(CSc1nccc(=O)[nH]1)NN(c1ccccc1)c1ccccc1	97.0	-0.4	28.6*	-1.6	-0.3	0.4	-5.7	-19.7
O=C(NCc1ccccc1)c1c(Cl)nc(Cl)c(Cl)c1Cl	103.0	-1.1	64.0*	-4.3	0.3	1.3	45.3*	64.4*
Cc1ccc(C(=O)NCC(=O)OCC(=O)Nc2ccc(Cl)cc2C(F)(F)F)cc1C	103.0	-0.6	28.8*	-4.0	3.6	3.2	6.3	17.6
O=C(CSc1nc2cc(Cl)ccc2s1)N1CCN(C(=O)c2ccco2)CC1	97.0	-0.6	-3.3	-6.1	-1.9	-3.3	.	.
Cc1noc(C)c1C(=O)N1CCC1(C)C(=O)NS(=O)(=O)c1ccccc1C(F)(F)F (stereo unspecified)	103.0	0.2	-6.0	-0.6	-0.5	3.3	.	.
CO[C@@H]1O[C@@H]2COC(c3ccccc3)O[C@@H]2[C@@H](OC)[C@@H]1O (stereo partly specified)	89.0	-0.9	14.8	-0.6	0.0	3.3	.	.
CCc1cccc(NC(=O)CN(C)S(=O)(=O)c2cccc3cccnc23)c1	89.0	0.8	6.7	-1.1	-1.6	-0.3	.	.
CCC(Oc1cc(Cl)ccc1Cl)C(=O)NNC(=O)CCC(=O)O (stereo unspecified)	107.0	-0.8	16.6	-5.2	0.5	4.0	.	.
CCc1cc2ccc(OC)cc2nc1SCC(=O)N1CCN(C(=O)c2ccco2)CC1	93.0	0.3	33.6*	-1.7	-1.1	-0.5	1.7	18.4
CSCCC(C(=O)Nc1c(C)cccc1C)N(Cc1ccccc1)Cc1ccccc1 (stereo unspecified)	98.0	-0.6	.	2.5	.	0.9	.	.
Nc1c(C(=O)N/N=C/c2ccc(Cl)cc2)cnn1-c1ccccc1	94.0	-0.7	8.7	-8.5	4.1	-0.8	.	.
COc1cccc(/C=C/C2=CC(C)(C)NC(=S)N2)c1	102.0	-0.1	28.7*	-3.6	-1.8	-1.3	-3.1	-9.6
CCOc1ccc(NC(=O)CCc2nnc3ccc(N4CCC(C)CC4)nn23)cc1	101.0	0.8	9.3	-1.3	-2.7	0.2	.	.
COc1ccc(NC(=O)NCc2ccco2)c(OC)c1	97.0	0.1	32.6*	-0.2	-1.1	0.0	1.7	1.8
SMILES	ABCB6 inh 2	TbMetRS inhib	MC4R antag cAMP	Granule exo inh	MC4R barr agon	iPSC survival up	U2OS cAMP counter	MC4R antag conf
CC1CN(S(=O)(=O)c2ccc(C(=O)N3c4ccccc4CC3C)cc2)CC(C)O1 (stereo unspecified)	97.0	-0.2	28.6*	-1.4	-0.6	0.4	-1.5	-18.1
O=C(CSc1n[nH]c(-c2ccccc2O)n1)N1CCOCC1	88.0	0.0	30.2*	-2.3	5.0	-1.2	1.2	-5.0
Cc1ccc(S(=O)(=O)Nc2nc(C)cc(NN)n2)cc1	96.0	-0.4	28.8*	6.5	-1.2	-0.3	3.8	9.4
CC(=O)OC1c2c(ccc3ccc(=O)oc23)OC(C)(C)C1OC(=O)CC(C)C (stereo unspecified)	100.0	0.2	3.3	0.1	1.7	9.7	.	.
O=C(CCl)N(c1ccccc1)c1ccccc1	101.0	-0.5	16.2	-0.4	2.0	-0.6	.	.
CC(C)CN(C(=O)CN(C)CC(=O)Nc1ccccc1C#N)c1c(N)n(CC(C)C)c(=O)[nH]c1=O	100.0	-0.1	5.3	4.1	-1.9	5.3	.	.
CCOc1ccccc1NC(=O)c1oc2ccccc2c1NC(=O)C1CC1	94.0	0.2	6.2	16.2	-2.5	-0.5	.	.
C=CCn1c(SCC(=O)Nc2ncc(Cc3cc(Cl)ccc3Cl)s2)nnc1-c1ccncc1	111.0	-0.6	12.9	0.3	-1.4	2.9	.	.
Cc1ccc(C)c(N(C(=O)c2ccco2)C(C(=O)NC2CCCC2)c2ccco2)c1 (stereo unspecified)	98.0	-0.8	3.2	10.5	-1.7	0.2	.	.
CCOc1ccc2nc(NC(=O)C3CCCN(S(=O)(=O)c4cccc5nonc45)C3)sc2c1 (stereo unspecified)	101.0	0.4	33.1*	4.2	1.3	2.1	4.1	22.2
COc1cc(C(=O)NCCOc2cc(C)cc(C)c2)c(Br)c(OC)c1OC	192.0	-1.0	0.6	-19.3	-2.8	-3.1	.	.

Screens deposited in PubChem BioAssay by several laboratories.
